Screening data from PubChem BioAssay.
Rows were chosen to be rich in hits. Some 3.5% of all compounds tested hit in one or more screens of this group.
RGS4 inh – human RGS4 inhibition; AID 463165; HEK293 M3R/RGS4 inducible, Fluo-4 calcium flux; hits give high values; triggered by carbachol at its EC20; B-score at 10 µM; actives 0.45% (n = 310,000);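 active = B-score, a plate-corrected calcium signal, over three deviations above library mean, with baseline fluorescence within five deviations of library mean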;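 note: RGS4 expression induced by doxycycline in cells with stable M3 receptor; B-score is computed from the integrated fluorescence ratio over baseline after carbachol; higher B-score means a larger calcium signal and so more RGS4 inhibition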
Target sequence (P49798 whole entry, looked up): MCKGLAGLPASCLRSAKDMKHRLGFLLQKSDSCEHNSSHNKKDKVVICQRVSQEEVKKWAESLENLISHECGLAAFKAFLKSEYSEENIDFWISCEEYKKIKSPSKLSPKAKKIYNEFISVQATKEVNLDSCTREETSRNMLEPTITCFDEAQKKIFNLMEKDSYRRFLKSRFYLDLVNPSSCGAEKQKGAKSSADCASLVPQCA
MrgX1 ag – activates human MrgX1 receptor signaling; B-score at 10 µM; actives 0.44% (n = 310,000); MrgX1-HEK293 cells, Fluo-4 calcium fluorescence, agonist mode; hits give high values; Q96LB2;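 active = calcium response B-score plate-corrected fluorescence ratio at least 3 library SD, with starting fluorescence B-score inside 5 SD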
Target sequence (Q96LB2 whole entry, looked up): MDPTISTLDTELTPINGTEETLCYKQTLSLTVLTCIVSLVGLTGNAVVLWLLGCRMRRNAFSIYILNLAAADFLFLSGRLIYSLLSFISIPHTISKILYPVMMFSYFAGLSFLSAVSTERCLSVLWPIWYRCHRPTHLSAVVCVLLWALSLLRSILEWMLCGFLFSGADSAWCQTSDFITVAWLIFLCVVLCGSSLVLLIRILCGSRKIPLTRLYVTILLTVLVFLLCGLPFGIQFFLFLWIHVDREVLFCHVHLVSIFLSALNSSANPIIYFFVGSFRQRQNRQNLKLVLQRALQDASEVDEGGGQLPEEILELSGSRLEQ
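Material: MrgX1-expressing HEK293 cells / Dosing: compound as first of three additions / Incubation: overnight seeding, then 1 h dark dye loading / Signal: Fluo-4 NW calcium fluorescence / Evaluation: B-scored fluorescence response ratio / Benchmarks: positive and negative control wells on each plate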
MrgX1 antagonist – human MrgX1 receptor antagonism, primary screen | MRGX1-HEK293 calcium flux, Fluo-4, BAM8-22 antagonism; hits give low values | B-score at 10 µM | actives 1.3% (n = 310,000);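 active = calcium-response B-score plate-corrected more than 3 library SD below zero, starting fluorescence within 5 deviations, no agonist response on first addition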;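 note: peak minus trough fluorescence over baseline after final BAM8-22 challenge near maximal dose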
RGS4 pot – RGS4 potentiation or activation | AID 463111 | HEK293 M3R/inducible RGS4, carbachol calcium flux Fluo4; hits give low values | actives 0.92% (n = 310,000) | B-score at 10 µM;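 active = B-score of the integrated calcium signal more than 4 SD below the library mean, with starting fluorescence not abnormally high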;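 note: negative B-score means reduced calcium response which marks RGS4 activation or potentiation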
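test system = HEK293 cells with stable M3R and inducible RGS4 | schedule = recording 10 s baseline at 1 Hz, 100 s post-agonist | technique = Fluo4-AM (2 µM) calcium-flux fluorescence, kinetic read | measure = Agonist-evoked peak-minus-minimum fluorescence over baseline, integrated ratio, B score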
MrgX1 PAM – human MrgX1 positive allosteric modulation, primary screen | MrgX1-HEK293, Fluo-4 calcium flux, FDSS; hits give high values | Q96LB2 | B-score at 10 µM | actives 0.63% (n = 310,000);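 active = plate-corrected calcium response at least 3 library SD above typical, normal starting fluorescence, not activating the receptor alone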;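 note: compound read alongside a low EC10 to EC30 dose of BAM8-22 agonist; peak minus trough fluorescence over baseline measured at the second addition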
RGS4 activ val – RGS4 activation, validation assay | shares compounds with RGS4 pot | HEK293 M3R/RGS4 inducible, carbachol calcium flux Fluo4 | inhibition, % at 10 µM | actives 89% (n = 1,100) | AID 602282;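 active = inhibition above 3 SD of the buffer control wells, cut at about 41% in these data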;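 note: signal is the integrated peak-minus-minimum Fluo4 fluorescence over baseline ratio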
M3R Ca counter – RGS4 activator counter-screen hit in non-induced cells. actives 82% (n = 1,100). shares compounds with RGS4 pot. HEK293 M3R non-induced RGS4, Fluo4 calcium flux; after carbachol challenge at its EC90. inhibition, % at 10 µM. AID 602283;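 active = inhibition exceeding 3 SD of buffer-only control wells, cut at about 26% in these data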;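 note: percent drop in integrated peak-minus-baseline over baseline Fluo4 ratio after carbachol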
Starred values were filed as active, the others as inactive; i = inactive; nt = not tested or not shown.

SMILES | RGS4 inh | MrgX1 ag | MrgX1 antagonist | RGS4 pot | MrgX1 PAM | RGS4 activ val | M3R Ca counter
Cc1ccc(C)c(-c2cc(C(=O)Nc3nccs3)c3ccccc3n2)c1 | i | i | i | -7.7* | i | 68* | 0
CN1/C(=C/C=C(C#N)C#N)C(C)(C)c2ccccc21 | i | i | i | -7.8* | i | 88* | 82*
Cc1c(CCOC(=O)C23CC4CC(CC(C4)C2)C3)sc[n+]1Cc1ccccc1 | i | i | i | -12* | i | 92* | 61*
CCCCCCCCNC(=O)c1cccnc1SCC(=O)Nc1ccccc1OC | i | i | i | i | i | nt | nt
CCCc1ncc(C(O)(c2ccccc2)c2ccccc2)n1C | i | i | i | -12* | i | 93* | 81*
CN(C)CCOC(=O)C1(c2ccccc2)CCCC1 | i | i | i | -8.5* | i | 92* | 91*
CSc1nc2ccccc2n1Cc1c(Cl)cccc1Cl | i | i | i | -8.4* | i | 95* | 86*
OC(Cc1nc2ccccc2[nH]1)c1ccccc1Cl (configuration not stated) | i | i | i | -8.2* | i | 0 | 0
O=C(CN1CCCC1)N1c2ccccc2Sc2ccccc21 | i | i | i | -9.5* | i | 92* | 69*
COCCCNC(=O)CC1Oc2ccccc2NC1=O (configuration not stated) | i | i | i | i | i | nt | nt
CC(Cc1cccs1)NC(=O)Nc1ccc(F)cc1 (configuration not stated) | i | i | i | i | i | nt | nt
CC[N+]1(C)CCC(=C2c3ccccc3CC(=O)c3sccc32)CC1 (configuration not stated) | i | i | -6.7* | -11* | i | 95* | 84*
COc1ccc(-c2csc3ncnc(NCCO)c23)cc1 | i | i | i | i | i | nt | nt
COc1ccc([N+](=O)[O-])cc1NC(=O)C(C)OC(=O)c1ccccn1 (configuration not stated) | i | i | i | i | i | nt | nt
CSC1=NCCN1C(=O)COc1ccc2ccccc2c1 | i | i | i | -9.5* | i | 0 | 0
Cc1ccc(CNC(=O)c2ccc3c(c2)S(=O)(=O)c2ccccc2C3=O)o1 | i | i | i | i | i | nt | nt
O=C(C[n+]1cc(-c2ccc(Cl)c(Cl)c2)n2c1CCC2)N1c2ccccc2Sc2ccccc21 | i | i | i | -11* | i | 93* | 95*
COc1ccccc1C(=O)Nc1nnc(S(=O)(=O)N(C)Cc2ccccc2)s1 | i | i | i | -8.9* | i | 89* | 52*
COC(=O)c1cc(S(=O)(=O)N(C)C2CCCCC2)c[nH]1 | i | i | i | i | i | nt | nt
CC[N+](C)(C)CC/C=C1/c2ccccc2Sc2ccc(Cl)cc21 | i | i | i | -12* | i | 94* | 93*
CC(C)c1ccccc1OCC(=O)Nc1cc(S(=O)(=O)N2CCOCC2)ccc1N1CCCC1 | i | i | i | i | i | nt | nt
CSCC[C@H](NC(=O)N1CCn2c1nc1ccccc12)C(=O)NCc1ccc(C)cc1 | i | i | i | i | i | nt | nt
CCC(C)NC(=O)C1CCC(CNS(=O)(=O)c2ccccc2)CC1 (configuration not stated) | i | i | i | i | i | nt | nt
Nc1c(C(=O)Nc2cccc(F)c2)nnn1-c1ccc2c(c1)OCCO2 | i | i | i | i | i | nt | nt
CN1CCN(S(=O)(=O)c2cccc(C(=O)Oc3ccc(Br)cc3F)c2)CC1 | i | i | i | i | i | nt | nt
SMILES | RGS4 inh | MrgX1 ag | MrgX1 antagonist | RGS4 pot | MrgX1 PAM | RGS4 activ val | M3R Ca counter
OC1(c2nc3ccccc3[nH]2)CCCCC1 | i | i | i | i | i | nt | nt
O=C(CN1CCCC1)N1c2ccccc2C=Cc2ccccc21 | i | i | i | -10* | i | 82* | 41*
Cc1cccc(N(C)c2cc(C)nc3ncnn23)c1 | i | i | i | i | i | nt | nt
CCN(CC)S(=O)(=O)c1ccc(N2CCc3ccccc3C2)nc1 | i | i | i | -10* | i | 60* | 84*
CCC1Oc2ccc(C)cc2N(CC(=O)NCCN2CCOCC2)C1=O (configuration not stated) | i | i | i | i | i | nt | nt
N#C/C(=C\c1ccc(F)cc1)c1nc(-c2ccco2)cs1 | i | i | i | i | i | nt | nt
CNCC/C=C1/c2ccccc2CSc2ccccc21 | i | i | i | -8.6* | i | 92* | 86*
CCOc1cc(/C=C2\C(=N)N3N=C(C)SC3=NC2=O)ccc1OCCOc1cccc(OC)c1 | i | i | i | i | i | nt | nt
CN(C)Cc1ccccc1CCc1ccccc1 | i | i | i | -8.3* | i | 78* | 42*
O=C1c2cc(O)c(O)cc2S(=O)(=O)C1c1ccccc1 (configuration not stated) | i | i | i | i | i | nt | nt
CCCNC(=O)c1ccccc1NC(=O)c1ccc2c(c1)NC(=O)C(C)S2 (configuration not stated) | i | i | i | -7.8* | i | 72* | 29*
CCOc1ccc(CC(=O)N2N=C(C)CC2(O)C(F)(F)F)cc1 (configuration not stated) | i | i | i | i | i | nt | nt
C[C@@H]1NC(=O)N(c2ccc(F)cc2)C1=O | i | i | i | i | i | nt | nt
CCC(C)(C)NS(=O)(=O)c1cc(CN2C(=O)c3cccnc3C2=O)ccc1OC | i | i | i | i | i | nt | nt
CC1CCN(c2ccc3c(c2)S(=O)(=O)c2ccccc2C3=O)CC1 | i | i | i | -8.2* | i | 68* | 65*
Cc1scc(-c2n[nH]c(=S)n2Cc2ccccc2)c1C | i | i | i | -7.6* | i | 74* | 84*
